Experimental data gathered from unrelated publications.
Observed: metabolic stability

With `N#Cc1ccc(C[C@@H](NC(=O)Nc2ccc(F)cc2)C(=O)N2CCc3ccc(F)cc32)cc1` the half-life was over 15 min (rat; liver microsomes; 10 µM; pH 7.4).
For `CCc1cccc(CC)c1-n1c(C)c(C(=O)NC)cc(-c2nc(-c3ccc(Cl)cc3)cs2)c1=O`, the half-life was 1.5 min (rat; liver microsomes; 1 µM; pH 7.4).
`CCOc1c(O)cc(Br)c2c1CN1CCc3cc(OCC(F)F)c(O)cc3[C@@H]1C2` has a half-life of 5.71 min (rat; liver S9; 2 µM; pH 7.4).
`CCCCN1C(=O)C(COC)NC(=O)C12CCN(Cc1ccc(Oc3ccccc3)cc1)CC2.Cl` (stereo not drawn) gave a half-life of 16 min (rat; liver microsomes; 5 µM).
For `O=c1ccc2ccc(O)cc2o1`, the half-life was 6.54 min (rat; liver S9; 2 µM; pH 7.4).
The half-life of `O=C(OC(C(F)(F)F)C(F)(F)F)N1Cc2ccc(OCCN3CCOCC3)cc2C1` is reported as 17 min (rat; liver microsomes).
`N#Cc1cc(NC(=O)[C@H]2c3ccccc3C(=O)N(CC(F)(F)F)[C@@H]2c2cccnc2)ccc1F` gave a half-life of over 240 min (rat; liver microsomes).
The half-life of `COc1ccc(CNC(=O)c2c(C)nc3cc(C)ccn23)cc1` is reported as 19 min (rat; liver microsomes).
The half-life of `CCc1cccc(CC)c1-n1c(C)c(C(=O)N2CCNCC2)cc(-c2nc(-c3ccc(Cl)cc3)cs2)c1=O` is reported as over 30 min (rat; liver microsomes; 1 µM; pH 7.4).
The half-life of `O=C(O)c1ccccc1-c1c2cc(Cl)c(=O)cc-2oc2cc(O)c(Cl)cc12` is reported as 250 min (male Sprague-Dawley rat; liver microsomes).
`O=[N+]([O-])c1ccc(CNc2nc(NCc3cccc(C(F)(F)F)c3)nc3[nH]cnc23)cc1` has a half-life of 17 min (rat; liver microsomes; 1 µM; pH 7.4).
The half-life of `Cc1ccc2c(c1)nc(CCc1cccc3cccnc13)n2-c1ccccc1` is reported as 0.87 min (rat; liver microsomes; 1.5 µM).
`O=C(N[C@H](Cc1c[nH]c2ccccc12)C(=O)Nc1ccncc1)c1ccc(-c2cc(F)ccc2F)cc1F` has a half-life of 17 min (rat; liver microsomes).
For `O=C(OC(C(F)(F)F)C(F)(F)F)N1CCc2ccccc2C1`, the half-life was 12 min (rat; liver microsomes).
With `CC(C)(C)C[C@@H]1N[C@@H](C(=O)N[C@H]2C[C@](C)(O)C2)[C@H](c2cccc(Cl)c2F)[C@]12C(=O)Nc1cc(Cl)ccc12` the half-life was over 60 min (rat; liver microsomes).
